Experimental data: the array DNA melting data of Ke et al. (doi:10.1101/2024.01.08.574731)

Experiments:
[1] = folding enthalpy; higher = less favourable; fluorescence melt of hairpins on a sequencing array, two-state fit; conditions: sodium 0.088 M
Summary of the method: (§1)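 Cy3 signals were normalised both to pre-quench Cy3 and to control constructs. They came from library hairpins carrying annealed Cy3 and quencher oligos on a sequenced MiSeq flow cell, imaged in 50 mM Na-HEPES pH 8.0, 25 mM NaCl, in 2.5 °C steps up to 60 °C. Bootstrapped two-state fits gave melting temperature and folding enthalpy, and four replicates were combined by inverse variance. Fitted temperatures were then raised by 9.35 °C to match UV melts.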

[2] = melting temperature; fluorescence melt of hairpins on a sequencing array, two-state fit, raised by 9.35 °C to match UV melts; conditions: sodium 0.088 M
Summary of the method: as §1

| Sequence | folding enthalpy [1] [kcal/mol] | Tm [2] [°C] |
| --- | --- | --- |
| GCTGGCCGAAAGGCAGC (((.(((....)))))) | -20.6 | 65.8 |
| GACGCCGAAAGGCGAGTC ((((((....)))..))) | -8.04 | 43.7 |
| GCGCAGCGAAAGCCTCGC (((..((....))..))) | -8.27 | 42.1 |
| GGCGCTGGAAACAACGCC ((((.((....)).)))) | -41 | 55.2 |
| GTGCAGACGAAAGTCCAC (((..(((....)))))) | -16.9 | 37.9 |
| CGGGCGGAAACGCTCCCG ((((((....)))..))) | -14.7 | 48.1 |
| GCGTGAGGACGC ((((....)))) | -18.9 | 50.8 |
| GGTGTCGGAAACGGTACC (((..((....))..))) | -28.6 | 40.9 |
| GCACGCGAAAGCGCATGC ((((((....)))..))) | -13.6 | 43 |
| GTCTTACCGAAAGGTGAC (((..(((....)))))) | -13.9 | 35.7 |
| GATCCTTGGGAGGATC ((((((....)))))) | -43.2 | 53.2 |
| GATGAGGGAAACCTCATC (((((((....))))))) | -39.6 | 58.4 |
| GTAGGCGAAAGCCAATAC ((((((....)))..))) | -9.29 | 33.6 |
| GCTTAGCGAAAGCCGAGC (((..((....))..))) | -15.8 | 42 |
| GAGAGACCGAAAGGTCTC (((..(((....)))))) | -9.65 | 62.5 |
| GAAGGAGAAATCCTTC ((((((....)))))) | -26.8 | 46.3 |
| GTGAGTGGAAACACTCAC (((((((....))))))) | -44 | 66.2 |
| GTCGGTCGAAAGACAGAC (((.(((....))).))) | -37.8 | 57.8 |
| ACTCGGAAACGAGT (((((....))))) | -20.8 | 52.3 |

| Sequence | folding enthalpy [1] [kcal/mol] | Tm [2] [°C] |
| --- | --- | --- |
| GTCCGCGAAAGCGGCGAC ((((((....)))..))) | -10.7 | 67 |
| GCACGAGGAAACTCGTAC (.(((((....))))).) | -12.7 | 38.9 |
| GTTACTGGAAACAGTAGC (.(((((....))))).) | -24.2 | 40.3 |
| GTTACCGAAAGGTGGAAC ((((((....)))..))) | -10.2 | 28.1 |
| GAGCGAACGAAAGTTCTC (((..(((....)))))) | -9.38 | 27.4 |
| GATAACGGAAACGTCATC (((.(((....))).))) | -19.3 | 31.4 |
| GATCCTGAGTAGGATC ((((((....)))))) | -37.9 | 50.9 |
| GATTCCGAAAGGACAATC ((((((....)))..))) | -13.8 | 25.6 |
| GCATAGCGAAAGCATTGC (((..((....))..))) | -18.4 | 50.7 |
| GATCCGAAAACGGATC ((((((....)))))) | -37 | 52.6 |
| GTCTCTGGAAACAGGGAC (((.(((....))).))) | -27.4 | 48.9 |
| GCACTACGAAAGTAATGC (((.(((....))).))) | -29.3 | 43.7 |
| GTGTGTGGAAACACACAC (((((((....))))))) | -32.2 | 68.8 |
| GGGACTCGAAAGAGCCCC (((.(((....))).))) | -34.6 | 57.1 |
| GAGATGAAAATCTC (((((....))))) | -22.2 | 44 |
| GATCAGGAATCTGATC ((((((....)))))) | -41.8 | 54.8 |
| GAACCCGGAAACGAGTTC ((((.((....)).)))) | -27.2 | 40.8 |
| GATAGGGGAAACCCTATC (((((((....))))))) | -42 | 54.9 |
| GATTGGCGAAAGCCATC (((.(((....)))))) | -9.48 | 41.3 |
